Source: ChEMBL document CHEMBL4196140, “Spiro-Phthalides and Isocoumarins Isolated from the Marine-Sponge-Derived Fungus Setosphaeria sp. SCSIO41009” (J Nat Prod, 2018)
pIC50: −log10 of the molar value. ≈ marks a conversion by molar mass, not a printed value. Calls of active or inactive are those of the source. The calls are words filed in the database; no cut-off is given here.

Columns and labels:
Staphylococcus aureus = experiment: Antimicrobial activity against Staphylococcus aureus by broth microdilution method; type: functional, organism-based
Influenza A virus = experiment: Antiviral activity against Influenza A virus H1N1 A/FM-1/1/47 infected in MDCK cells assessed as inhibition of virus-induced cytopathic effect after 48 hrs by MTT assay; type: functional, organism-based
[1] = target: T1, Phosphotyrosine protein phosphatase (Mycobacterium tuberculosis) (UniProt A0A045ISB3); experiment: Inhibition of Mycobacterium PTPB at 50 uM using p-nitrophenyl phosphate as substrate incubated for 10 mins followed by substrate addition and measured for 5 mins by spectrophotometric method
T1 sequence (whole entry): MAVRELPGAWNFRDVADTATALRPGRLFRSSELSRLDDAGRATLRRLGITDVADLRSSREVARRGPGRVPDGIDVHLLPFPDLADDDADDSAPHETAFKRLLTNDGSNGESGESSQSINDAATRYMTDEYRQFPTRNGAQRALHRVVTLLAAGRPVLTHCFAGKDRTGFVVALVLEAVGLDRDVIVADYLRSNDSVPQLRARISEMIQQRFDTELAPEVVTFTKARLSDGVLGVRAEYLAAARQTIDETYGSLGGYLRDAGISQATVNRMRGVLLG

[2] = Antioxidant activity assessed as DPPH radical scavenging activity incubated for 30 mins in dark condition; type: functional
Method in brief: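 Test samples in DMSO were mixed 1:9 with freshly made 0.2 mM DPPH in EtOH (DPPH stock level), giving final compound levels of 50, 25, 12.5, 6.25 and 3.125 μg/mL, in triplicate, with ascorbic acid as positive control. After 30 min in the dark, the fall in absorbance at 517 nm was read. Blank: EtOH instead of DPPH. Control: DMSO instead of sample. % scavenging = [1 − (sample − blank)/control] × 100. IC50 is the concentration scavenging 50% of radicals.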

Colletotrichum asianum = experiment: Antimicrobial activity against Colletotrichum asianum by broth microdilution method; type: functional
Colletotrichum acutatum = experiment: Antimicrobial activity against Colletotrichum acutatum by broth microdilution method; type: functional

Compound | Activity (Staphylococcus aureus) | inhibition (Influenza A virus) | inhibition [1] | pIC50 [2] | MIC (Colletotrichum asianum) | MIC (Colletotrichum acutatum)
CCC[C@H]1C[C@H](O)[C@@]2(OC(=O)c3c2cc(OC)c(OC)c3O)O1 | inactive | inactive | inactive | – | – | –
CCC[C@H]1C[C@H]2OC(=O)c3c(cc(OC)c(OC)c3O)[C@@H]2O1 | inactive | inactive | inactive | – | – | –
CCC[C@@H]1C[C@H]2OC(=O)c3c(cc(O)c(OC)c3O)[C@@H]2O1 | inactive | inactive | inactive | – | – | –
COc1cc2c(c(O)c1OC)C(=O)O[C@@H]1C[C@H](C[C@@H](C)O)O[C@H]21 | inactive | inactive | inactive | – | – | –
CCCC(=O)CC[C@H]1OC(=O)c2c1cc(O)c(OC)c2O | inactive | inactive | inactive | – | – | –
CCCCc1c(OC)cc(=O)oc1C | inactive | inactive | inactive | – | – | –
O=C1O[C@H]([C@@H](O)CO)C(O)=C1O [ASCORBIC ACID] | – | – | – | 4.41 | – | –
CCC[C@@H]1C[C@H]2OC(=O)c3c(cc(OC)c(OC)c3O)[C@@H]2O1 | inactive | inactive | inactive | – | – | –
COC(=O)CCCc1c(OC)cc(=O)oc1C | inactive | inactive | inactive | – | – | –
COc1cc2c(c(O)c1OC)C(=O)O[C@@H]1C[C@H](CCC(=O)O)O[C@H]21 | inactive | inactive | inactive | – | – | –
COCc1c(O)cc(C)c2c1Oc1c(C)cc(O)c(C)c1OC2=O | inactive | inactive | inactive | – | 160 mg/L (≈ 484 µM) | 310 mg/L (≈ 938 µM)
CC[C@@H](O)[C@H]1C[C@H]2OC(=O)c3c(cc(OC)c(OC)c3O)[C@H]2O1 | inactive | inactive | inactive | – | – | –
COc1cc2c(c(O)c1OC)C(=O)O[C@@H]1C[C@H](CCCO)O[C@H]21 | inactive | inactive | inactive | – | – | –
CCCCOCc1c(O)cc(C)c2c1Oc1c(C)cc(O)c(C)c1OC2=O | inactive | inactive | inactive | – | 630 mg/L (≈ 1690 µM) | 630 mg/L (≈ 1690 µM)
CCC(O)Cc1c(OC)cc(=O)oc1C (centres undefined) | inactive | inactive | inactive | – | – | –
CCCCC1=C(OC)C(=O)OC1(C)O (racemic) | inactive | inactive | inactive | – | – | –
C[C@@H]1C[C@@H]([C@H](O)CC2CC(=O)NC(=O)C2)C(=O)[C@@H](C)C1 [CYCLOHEXIMIDE] | – | – | – | – | 80 mg/L (≈ 284 µM) | 40 mg/L (≈ 142 µM)
CCC[C@H]1C[C@H](O)[C@]2(OC(=O)c3c2cc(OC)c(OC)c3O)O1 | inactive | inactive | inactive | – | – | –
CCCCc1c(OC)cc(=O)oc1CO | inactive | inactive | inactive | – | – | –
CC[C@H](O)[C@H]1C[C@H]2OC(=O)c3c(cc(OC)c(OC)c3O)[C@H]2O1 | inactive | inactive | inactive | – | – | –
COc1cc(=O)oc(C)c1CCCC(=O)O | inactive | inactive | inactive | – | – | –
CCCC(=O)CC[C@@H]1OC(=O)c2c1cc(OC)c(OC)c2O | inactive | inactive | inactive | – | – | –
COc1cc(=O)oc(C)c1CCC(C)O (centres undefined) | inactive | inactive | inactive | – | – | –
CCC[C@H]1C[C@H]2OC(=O)c3c(cc(OC)c(O)c3O)[C@H]2O1 | inactive | inactive | inactive | 4.42 | – | –
